MT1-MMP act inh: blockers of MT1-MMP proenzyme processing, primary screen, HT1080 RFP-PRO-GFP cells, GFP/RFP fluorescence | 360,000 compounds, 0.061% hits | Matrix metalloproteinase-14 (Homo sapiens), P50281 | GFP/RFP ratio fluorescence, overnight; percent of plate control window, DMSO zero | GFP/RFP ratio change, % at 20 µM;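 active = GFP/RFP ratio change of at least 30% with cell ATP level not reduced by more than half and red fluorescence within 50% of control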
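Assay system: HT1080 RFP-PRO-GFP cells | Dosing: 20 µM single dose, 1% DMSO | Incubation: Cells overnight before dosing, compound overnight, 37 °C, 5% CO2 | Evaluation: GFP/RFP fluorescence ratio | Control set: DMSO-only wells and HT1080 RFP-L50D-GFP cell wells as references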
Tb MetRS inh: T. brucei MetRS inhibitors, primary screen, biochemical, luminescence | methionyl-tRNA synthetase (Trypanosoma brucei brucei) | purified T. brucei MetRS, ATP depletion, Kinase-Glo luminescence | inhibition, % at 11.9 µM | 360,000 compounds, 0.4% hits;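 active = inhibition above a per-plate cutoff of the control wells' mean inhibition plus 3 SD, cut at about 5.5% in these data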
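Dosing: 11.9 µM single point; system: parasite MetRS enzyme; technique: luminescence of leftover ATP; times: 15 min enzyme-compound preincubation, 2 h reaction, 10 min detection, 25 °C; replicates: each compound tested once; read-out basis: percent inhibition relative to median high and low control wells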
SKN-1 inh: suppressors of acrylamide-induced Pgst-4::GFP reporter in worms, primary screen, SKN-1 inhibitor project, whole organism, uHTS, GFP/RFP fluorescence ratio, strain VP596; inhibition, % at 21.8 µM; AID 624304, 2012; 360,000 compounds, 0.49% hits; C. elegans VP596 Pgst-4::GFP/RFP ratio, 24 h;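 active = interference check ratio from 0.5 to 1.5 plus GFP to RFP signal ratio inhibition reaching or exceeding a fixed threshold, cut at about 30% in these data, passing the limit was not always enough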
E coli Lon inh: inhibitors of E. coli Lon protease, primary screen, biochemical, fluorescence polarization. P0A9M0. inhibition, % at 7.94 µM. 360,000 compounds, 0.42% hits. purified E. coli Lon protease; in the data active = inhibition above about 13%, passing the limit was not always enough
PREPL inh: PREPL enzyme inhibitors, primary screen, biochemical, fluorescence polarization. Prolyl endopeptidase-like (Homo sapiens), Q4J6C6. recombinant PREPL, fluorescence polarization activity-based probe. inhibition, % at 5.96 µM. 320,000 compounds, 0.68% hits; in the data active = inhibition above about 43%
Target sequence (Q4J6C6 whole entry, looked up): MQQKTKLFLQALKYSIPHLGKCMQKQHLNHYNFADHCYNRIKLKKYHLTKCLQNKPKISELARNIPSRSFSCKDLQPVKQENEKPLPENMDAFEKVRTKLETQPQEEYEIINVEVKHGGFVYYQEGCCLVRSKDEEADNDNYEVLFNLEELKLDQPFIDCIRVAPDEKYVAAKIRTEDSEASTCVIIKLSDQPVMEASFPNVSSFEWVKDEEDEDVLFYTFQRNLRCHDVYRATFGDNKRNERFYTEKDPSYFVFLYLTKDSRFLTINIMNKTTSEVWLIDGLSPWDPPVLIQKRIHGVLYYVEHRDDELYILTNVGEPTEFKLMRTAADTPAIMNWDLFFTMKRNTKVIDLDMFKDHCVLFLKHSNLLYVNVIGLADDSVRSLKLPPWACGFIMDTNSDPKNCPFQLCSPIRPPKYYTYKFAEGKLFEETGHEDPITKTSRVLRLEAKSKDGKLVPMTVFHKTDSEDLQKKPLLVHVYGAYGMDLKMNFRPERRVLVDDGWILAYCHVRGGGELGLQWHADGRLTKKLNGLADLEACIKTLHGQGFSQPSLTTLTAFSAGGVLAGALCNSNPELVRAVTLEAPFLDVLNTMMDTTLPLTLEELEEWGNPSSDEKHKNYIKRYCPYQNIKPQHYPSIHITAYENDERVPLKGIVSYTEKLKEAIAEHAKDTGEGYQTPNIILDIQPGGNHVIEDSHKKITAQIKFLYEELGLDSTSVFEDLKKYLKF
iPSC survival up: enhancers of single-cell hiPSC survival, primary screen, ATPlite luminescence | survival enhancement, % at 20 µM | 360,000 compounds, 0.044% hits | 100% = ROCK inhibitor wells, 0% = DMSO | AID 602274, 2012; in the data active = survival enhancement above about 18%;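 also: cells exposed to compounds for 16 hours before the ATP read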
Numbers stand for hits; 0 = inactive; - = no result shown. Shown are actives, neighbours in structure and some others; about 1.8% of the full set was active somewhere.

SMILES | MT1-MMP act inh | Tb MetRS inh | SKN-1 inh | E coli Lon inh | PREPL inh | iPSC survival up
C=CCSc1nsc(NC(=O)Nc2ccc(F)cc2)n1 | 0 | 0 | 0 | 0 | 0 | 0
Cc1ccc(NC(=O)CCNS(=O)(=O)c2cc(Br)cnc2N)c(Cl)c1 | - | - | - | - | 0 | -
COC(=O)c1[nH]c2ccccc2c1NC(=O)C(C)N1CCOCC1 (centres undefined) | 0 | 0 | 38.3 | 0 | 0 | 0
Clc1ccc(-c2nnc(-c3ccccc3)o2)cn1 | 0 | 0 | 41.7 | 0 | - | 0
N#CC(=Cc1cccs1)c1nc(-c2ccc(Cl)cc2)cs1 | 0 | 0 | 61.8 | 0 | - | 0
O=C(OCc1nc2ccccc2[nH]1)C12CC3CC(CC(C3)C1)C2 | 0 | 47 | 0 | 0 | 0 | 0
N#Cc1ccc(CN2CCN(C(=O)c3cc(C4CC4)nn3-c3ccccc3)CC2)cc1 | 0 | 0 | 38.0 | 0 | 0 | 0
O=c1c(Cl)c(Cl)cnn1Cc1nnc(-c2ccccc2Br)o1 | 0 | 0 | 0 | 0 | - | 25.6
Cc1nc(N2CCCCC2)[nH]c(=O)c1CN(C)N=O | 0 | 0 | 0 | 0 | - | 0
CC(C(=O)N1CCN(c2ccc([N+](=O)[O-])cc2)CC1)N1C(=O)C2CC=CCC2C1=O (centres undefined) | 0 | 0 | 0 | 0 | 0 | 0
NC(=O)c1ccc(Nc2nc(C(N)c3ccccc3Cl)cs2)cc1 (centres undefined) | 0 | 0 | 0 | 0 | - | 27.8
N#Cc1ccc(S(=O)(=O)N2CCCCC2c2cc(C(=O)NCc3ccccc3)no2)cc1 (centres undefined) | 0 | 0 | 0 | 0 | - | 0
O=[N+]([O-])c1cc2c(cc1CN1CCN(c3ccccc3F)CC1)OCO2 | 0 | 0 | 0 | 0 | - | 0
CC(C)(C)NC(=O)Cn1nnc(-c2ccccc2NC(=O)c2cnccn2)n1 | 0 | 0 | 0 | 0 | 0 | 21.8
COc1cc2c(cc1OC)C(c1ccccc1)N(C(=O)CCl)CC2 (centres undefined) | 0 | 0 | 34 | 0 | 0 | 0
Cc1ccc(S(=O)(=O)N2CCCN(C)c3nc4ccccc4nc32)cc1 | 0 | 0 | 0 | 0 | 0 | 0
O=C(Nc1nc(-c2ccc(Cl)s2)cs1)c1ccccc1 | 0 | 0 | 49.2 | 0 | 0 | 0
Cn1c2ccccc2c2cc(C(=O)OCC(=O)N3CC(=O)Nc4ccccc43)sc21 | 0 | 0 | 46.4 | 0 | 0 | 0
O=c1c(/C=N/Nc2ccccc2)c(Sc2nnnn2-c2ccccc2)nc2ccccn12 | 0 | 0 | 35.8 | 0 | - | 0
CSc1nc(-c2ccco2)nn1C(=O)c1ccco1 | 0 | 0 | 0 | 0 | 0 | 0
O=C(CCC1CCCN(Cc2ccncc2)C1)NCc1ccc(F)c(F)c1 (centres undefined) | 0 | 0 | 0 | 0 | 0 | 0
CC1(c2ccc(Cl)cc2)NC(=O)N(CC(=O)NC2CCCCC2)C1=O (centres undefined) | 0 | 0 | 0 | 0 | 0 | 0
CC(CNS(=O)(=O)c1ccccc1)(c1ccccc1)N1CCCCC1 (centres undefined) | 0 | 0 | 0 | 0 | 0 | 0
Nc1cc2c(cc1Cl)-c1ccccc1C2 | 0 | 0 | 49 | 0 | - | 0
Fc1ccc(-n2nnc(-c3ccccc3Cl)n2)cc1 | 0 | 0 | 0 | 0 | 0 | 0
SMILES | MT1-MMP act inh | Tb MetRS inh | SKN-1 inh | E coli Lon inh | PREPL inh | iPSC survival up
COC(=O)CCC(=O)OC1(C)C(=O)C2=CN(CCc3ccccn3)C(c3ccc(OC)cc3)=CC2=C(Br)C1=O (centres undefined) | 0 | 0 | 0 | 0 | 43.9 | 0
N/C(=N\c1nc2ccccc2o1)NC(=O)c1cccc(Cl)c1 | 0 | 0 | 0 | 0 | 0 | 0
CCOC(=O)N1CCN(C(c2ccc(C)cc2)c2sc3nc(C)nn3c2O)CC1 (centres undefined) | 0 | 0 | 0 | 0 | 0 | 0
O=[N+]([O-])c1ccc(OCCCOc2cccc3cccnc23)cc1 | 0 | 0 | 0 | 0 | 0 | 0
COc1cc(CNC2CCCC2)cc(Cl)c1OCc1ccccc1Cl | 0 | 0 | 0 | 0 | 0 | 0
CCn1c(Cl)c(C=O)s/c1=N\S(=O)(=O)c1ccccc1 | 0 | 0 | 0 | 0 | 0 | 44
CCOC(=O)C(C)(C)Sc1nc2c(cnn2-c2ccc(Cl)cc2)c(=O)[nH]1 | 0 | 0 | 0 | 0 | 0 | 0
Cc1cc(C(=O)CSc2nnc(C3COc4ccccc4O3)n2C)c(C)n1-c1ccc(F)cc1 (centres undefined) | 0 | 0 | 48 | 0 | 0 | 0

Assay outcomes as filed in PubChem.
